The results in this text go back to ChEMBL document CHEMBL1123325, “Isomer-dependent cytostatic activity of bis(1-aziridinyl)cyclophosphazenes” (1986).

The LD50 is the dose at which mortality reaches 50%. What is called T/C is the ratio of treated to control.

Common to all, as to assay type: functional
The subject of test [1] is L1210. As to the kind of experiment: Tested in vivo for 50% lethal dose in L1210 mouse leukemia cells.
For test [2], the system named is L1210. In words: In vitro inhibition dose (cytostatic activity) in L1210 mouse leukemia cells.
In test [3] the test system is Mus musculus. In words: Compound was tested for percent median survival time of drug-treated mice over that of untreated control mice at dose of 175 mg/kg. An outline of the steps:
(§1)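 10^5 L1210 leukemia cells from in vitro suspension culture were injected into male (BALB/c × DBA/2)F1 (CDF1) mice as intraperitoneal leukemia. Dosing began 24 h later, with 5 mice per dose and 10 untreated controls. Survival times were recorded. The value is the median survival time of treated mice as a percent of untreated controls (T/C%), with 60-day long-term survivors noted.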

The subject of test [4] is Mus musculus. As to the kind of experiment: Tested for percent median survival time of drug-treated mice over that of untreated control mice at dose of 200 mg/kg. Summed up:
as §1

The subject of test [5] is Mus musculus. As to the kind of experiment: Compound was tested for percent median survival time of drug-treated mice over that of untreated control mice at dose of 35 mg/kg. An outline of the steps: as §1
For test [6], the system named is Mus musculus. As to the kind of experiment: Tested for percent median survival time of drug-treated mice over that of untreated control mice at dose of 40 mg/kg. Summed up:
as §1

Each structure is given as a SMILES string.

In turn, `O=S1(N2CC2)=NP(N2CC2)(N2CC2)=NP(N2CC2)(N2CC2)=N1` (stereo not drawn) came in with an LD50 in test [1] of 250 mg/kg. In test [2], this molecule registered an ID50 of 1.06e-05 M l-1. Also, the T/C in test [3] is listed as 188%; in test [4], 163%.

`CNP1(N2CC2)=NP(N2CC2)(N2CC2)=NP(N2CC2)(N2CC2)=N1` (stereo not drawn) showed an LD50 in test [1] of 45 mg/kg. The same molecule gave an ID50 in test [2] of 1.2e-06 M l-1. In addition, the T/C in test [5] and in test [6] was 188% in each case.
